Measurements from ChEMBL document CHEMBL3774312, “5-Substituted 3-isopropyl-7-[4-(2-pyridyl)benzyl]amino-1(2)H-pyrazolo[4,3-d]pyrimidines with anti-proliferative activity as potent and selective inhibitors of cyclin-dependent kinases” (Eur J Med Chem, 2016).
The source made the active and inactive calls. The rule behind the calls is not given here.

How the values were obtained:
[1] = biological target: Dual specificity tyrosine-phosphorylation-regulated kinase 1A (Homo sapiens) (UniProt Q13627); assay: Inhibition of recombinant DYRK1A (unknown origin) assessed as residual activity at 1 uM relative to control
[2] = biological target: Serine/threonine-protein kinase D1 (Homo sapiens) (UniProt Q15139); assay: Inhibition of recombinant PKD1 (unknown origin) assessed as residual activity at 1 uM relative to control
[3] = Cell cycle arrest in BrdU pulse-labelled human HCT116 cells assessed as accumulation at subG1 phase at 125 to 500 nM after 24 hrs by propidium iodide staining based flow cytometry; assay type: functional; conditions: HCT-116
[4] = biological target: Mitogen-activated protein kinase 8 (Homo sapiens) (UniProt P45983); assay: Inhibition of recombinant JNK1 (unknown origin) assessed as residual activity at 1 uM relative to control
Homo sapiens = species: Homo sapiens; assay: Inhibition of recombinant PKA (unknown origin) assessed as residual activity at 1 uM relative to control
[5] = biological target: Casein kinase I isoform delta (Homo sapiens) (UniProt P48730); assay: Inhibition of recombinant CK1delta (unknown origin) assessed as residual activity at 1 uM relative to control
[6] = biological target: Cyclin-dependent kinase 2/cyclin E1 (Homo sapiens, UniProt P24941); assay: Inhibition of CDK2/Cyclin E (unknown origin) expressed in sf9 cells using histone H1 as substrate in presence of [gamma33P]-ATP; assay type: cell-based
[7] = biological target: Calcium/calmodulin-dependent protein kinase type 1 (Homo sapiens) (UniProt Q14012); assay: Inhibition of recombinant CAMK1 (unknown origin) assessed as residual activity at 1 uM relative to control
[8] = biological target: Tyrosine-protein kinase Lck (Homo sapiens) (UniProt P06239); assay: Inhibition of recombinant LCK (unknown origin) assessed as residual activity at 1 uM relative to control
HCT-116 [9] = assay: Induction of apoptosis in human HCT116 cells assessed as PARP1 cleavage incubated for 24 hrs by immunoblotting analysis; assay type: functional, cell-based
How it was run: (§1)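 HCT-116 cells were treated with different doses for 24 h and harvested into Laemmli buffer. Proteins were separated by SDS-PAGE and blotted to nitrocellulose. Membranes were probed overnight with primary antibodies (anti-PARP F-2, anti-Mcl-1 S-19, anti-p53 DO-1), then with peroxidase secondaries. Bands were detected by ECL with a CCD camera, with tubulin as loading control.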

G-361 = assay: Induction of apoptosis in human G361 cells assessed as caspase3 activation using Ac-DEVD-AMC as substrate at IC50 preincubated for 24 hrs followed by substrate addition measured after 3 hrs by fluorescence assay; assay type: functional, cell-based
HCT-116 [10] = assay: Induction of apoptosis in human HCT116 cells assessed as increase in p53 expression at 250 to 500 nM incubated for 24 hrs by immunoblotting analysis; assay type: functional, cell-based; how it was run: as §1

Sequence of Casein kinase I isoform delta (Homo sapiens) (P48730 whole entry, looked up, canonical isoform): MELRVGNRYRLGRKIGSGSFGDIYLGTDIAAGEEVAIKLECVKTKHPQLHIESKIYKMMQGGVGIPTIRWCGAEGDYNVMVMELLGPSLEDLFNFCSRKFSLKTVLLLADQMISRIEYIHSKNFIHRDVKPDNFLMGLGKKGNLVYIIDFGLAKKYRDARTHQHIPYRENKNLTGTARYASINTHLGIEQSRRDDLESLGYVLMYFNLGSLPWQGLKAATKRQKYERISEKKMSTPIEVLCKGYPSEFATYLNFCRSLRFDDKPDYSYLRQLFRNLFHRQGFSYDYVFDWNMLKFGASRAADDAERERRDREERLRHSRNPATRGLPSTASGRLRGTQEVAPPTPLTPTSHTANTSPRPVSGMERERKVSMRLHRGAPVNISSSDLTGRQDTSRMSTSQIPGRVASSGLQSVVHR
Sequence of Calcium/calmodulin-dependent protein kinase type 1 (Homo sapiens) (Q14012 whole entry, looked up): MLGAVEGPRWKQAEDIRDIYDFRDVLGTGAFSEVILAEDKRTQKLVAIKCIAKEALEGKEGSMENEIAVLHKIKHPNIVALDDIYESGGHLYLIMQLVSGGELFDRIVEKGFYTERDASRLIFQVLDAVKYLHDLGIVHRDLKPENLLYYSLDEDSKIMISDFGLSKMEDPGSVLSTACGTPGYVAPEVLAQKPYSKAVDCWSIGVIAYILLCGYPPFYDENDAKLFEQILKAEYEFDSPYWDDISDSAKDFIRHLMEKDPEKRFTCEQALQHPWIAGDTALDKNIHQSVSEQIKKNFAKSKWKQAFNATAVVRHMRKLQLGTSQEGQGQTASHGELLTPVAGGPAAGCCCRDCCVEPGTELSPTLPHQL
Sequence of Tyrosine-protein kinase Lck (Homo sapiens) (P06239 2-509 limits assumed): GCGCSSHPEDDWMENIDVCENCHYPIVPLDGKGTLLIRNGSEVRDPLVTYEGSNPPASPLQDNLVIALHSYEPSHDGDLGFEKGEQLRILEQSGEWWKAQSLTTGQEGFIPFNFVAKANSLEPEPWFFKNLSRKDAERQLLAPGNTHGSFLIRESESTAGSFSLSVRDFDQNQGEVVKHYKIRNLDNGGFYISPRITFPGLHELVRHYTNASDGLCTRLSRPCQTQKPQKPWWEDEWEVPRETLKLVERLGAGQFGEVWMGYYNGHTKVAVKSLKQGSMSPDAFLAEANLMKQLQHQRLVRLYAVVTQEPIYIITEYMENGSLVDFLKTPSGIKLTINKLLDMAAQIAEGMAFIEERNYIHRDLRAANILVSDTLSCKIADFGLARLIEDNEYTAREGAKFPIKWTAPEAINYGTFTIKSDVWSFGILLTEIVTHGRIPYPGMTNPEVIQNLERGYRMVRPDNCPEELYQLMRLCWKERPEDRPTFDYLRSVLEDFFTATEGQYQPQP
Sequence of Serine/threonine-protein kinase D1 (Homo sapiens) (Q15139 whole entry): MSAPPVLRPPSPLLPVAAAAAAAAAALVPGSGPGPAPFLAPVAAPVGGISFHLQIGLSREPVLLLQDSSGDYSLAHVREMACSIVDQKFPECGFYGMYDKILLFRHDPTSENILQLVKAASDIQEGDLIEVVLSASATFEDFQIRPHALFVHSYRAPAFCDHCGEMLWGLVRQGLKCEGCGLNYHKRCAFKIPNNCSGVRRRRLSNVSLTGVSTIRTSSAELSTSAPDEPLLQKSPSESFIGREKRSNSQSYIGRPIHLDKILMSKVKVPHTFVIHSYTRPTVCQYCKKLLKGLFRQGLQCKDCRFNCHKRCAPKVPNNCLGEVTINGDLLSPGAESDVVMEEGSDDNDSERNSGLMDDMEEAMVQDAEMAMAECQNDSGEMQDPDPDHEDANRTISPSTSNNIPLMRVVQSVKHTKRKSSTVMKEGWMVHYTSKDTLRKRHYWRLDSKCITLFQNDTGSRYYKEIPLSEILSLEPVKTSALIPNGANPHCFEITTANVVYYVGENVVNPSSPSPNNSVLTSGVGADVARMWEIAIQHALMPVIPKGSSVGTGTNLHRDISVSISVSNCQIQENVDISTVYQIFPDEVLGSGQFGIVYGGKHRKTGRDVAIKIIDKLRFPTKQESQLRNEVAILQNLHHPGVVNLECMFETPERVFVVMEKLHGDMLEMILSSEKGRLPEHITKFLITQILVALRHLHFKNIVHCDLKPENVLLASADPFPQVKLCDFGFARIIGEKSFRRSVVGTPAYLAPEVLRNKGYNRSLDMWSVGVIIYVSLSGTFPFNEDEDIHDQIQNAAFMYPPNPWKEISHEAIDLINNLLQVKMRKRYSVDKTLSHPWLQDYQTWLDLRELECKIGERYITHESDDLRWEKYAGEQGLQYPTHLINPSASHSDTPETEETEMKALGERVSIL
Sequence of Mitogen-activated protein kinase 8 (Homo sapiens) (P45983 whole entry): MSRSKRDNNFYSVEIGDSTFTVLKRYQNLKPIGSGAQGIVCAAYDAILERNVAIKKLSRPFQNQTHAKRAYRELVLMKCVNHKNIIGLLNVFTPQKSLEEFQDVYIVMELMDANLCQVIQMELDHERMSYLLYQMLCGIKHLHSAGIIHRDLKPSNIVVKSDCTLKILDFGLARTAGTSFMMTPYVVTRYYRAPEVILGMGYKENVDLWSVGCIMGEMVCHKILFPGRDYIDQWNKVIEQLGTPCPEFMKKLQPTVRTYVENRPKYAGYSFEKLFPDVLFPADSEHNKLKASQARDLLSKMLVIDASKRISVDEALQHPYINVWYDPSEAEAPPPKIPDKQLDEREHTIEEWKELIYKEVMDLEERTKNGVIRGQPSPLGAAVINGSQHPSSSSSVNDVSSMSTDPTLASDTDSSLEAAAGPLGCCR

- Activity [1]: 60%
- Activity [2]: > 100%
- Activity [4]: 93%
- Activity (Homo sapiens): 96%
- Activity [5]: 67%
- IC50 [6]: 21 nM
- Activity [7]: 77%
- Activity [8]: > 100%
SMILES: CC(O)CNc1nc(NCc2ccc(-c3ccccn3)cc2)c2[nH]nc(C(C)C)c2n1 (configuration not stated)
- Activity [3]: Active
- Activity (HCT-116 [9]): Dose-dependent effect
- Activity (G-361): Active
- Activity (HCT-116 [10]): Active
